Screening results deposited in PubChem BioAssay by Broad Institute.
Rows were chosen to be rich in hits. Some 1.1% of all compounds tested hit in one or more screens of this group.
Cneo AK release: causes C. neoformans cell lysis; adenylate kinase release luminescence, 4 h; normalised: neutral wells 0, clomiphene wells 100; actives 0.2% (n = 360,000); lysis activity, % at 15 µM;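 active = mean lysis activity across replicates of at least 80%, whatever share of replicates individually reach that level; inactive = mean lysis activity below 80%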
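Schedule: static 4 h at 37 °C with compound, 1 h detection; system: C. neoformans cells; benchmarks: Clomiphene as positive control; buffer or medium: fresh YPD medium; measure: luminescence rise reflecting yeast cell lysis; measured by: luminescent adenylate kinase detection reagent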
PglD inh: PglD (C. jejuni) enzyme inhibition. purified PglD enzyme, DTNB colorimetric CoA detection. inhibition, % at 12.5 µM. actives 0.098% (n = 360,000). AID 602405; in the data active = inhibition above about 16%, passing the limit was not always enough
CAL PDZ FP-1: inhibitors of human CAL PDZ peptide binding; purified CAL PDZ, TMR-peptide fluorescence polarization, 1 h; inhibition, % at 24.9 µM; actives 0.92% (n = 300,000);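 active = mean inhibition of at least 30% with at least half of replicates also reaching 30%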;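 also: 0% = DMSO neutral control and 100% = excess unlabeled competitor peptide PRC23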
miR122 inh: miR-122 inhibition in Huh7 cells. AID 602342. Huh7 miR-122 Renilla luciferase sensor, 48 h; neutral wells = 0, positive control = 100. actives 0.3% (n = 340,000). activation (reporter increase), % at 12.5 µM;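 active = mean replicate activation score at least 90 and every replicate individually at or above 90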;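 also: higher luciferase means less miR-122 activity so hits act as miR-122 inhibitors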
CAL PDZ FP-2: inhibitors of human CAL PDZ peptide binding; Q9HD26; purified CAL PDZ, TMR-peptide fluorescence polarization, 1 h; inhibition, % at 20 µM; actives 0.02% (n = 330,000); AID 504414;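 active = highest replicate inhibition of at least 40%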;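 also: plate controls were DMSO neutral control wells for no effect and unlabeled competitor peptide control wells for full effect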
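Test system: purified CerCALP PDZ construct; Compound dosing: one concentration, 20 µM compound; Also added: TMR-labelled reporter peptide T*-PRC34 bound in PDZ groove; Read-out: inhibition from polarization loss; Controls: unlabelled peptide and DMSO controls; Signal: FP readout, S and P plane fluorescence; Incubation: 1 h at RT.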
PglD inh SP: blocks Campylobacter jejuni PglD acetyltransferase activity; shares compounds with PglD inh; Purified C. jejuni PglD, DTNB absorbance 412 nm; inhibition, % at 20 µM; 320 tested, under 10 active; AID 743156;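 active = mean inhibition across replicates of at least 20% with every single replicate also at 20% or more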;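 also: initial rate of CoA release by acetyl transfer from AcCoA to the UDP-4-amino sugar; 0% = median of neutral control wells and 100% = median of positive control wells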
An asterisk follows results filed as active; u = inconclusive; x = not tested or not shown; [ ] = remark or other dose.

SMILES	Cneo AK release	PglD inh	CAL PDZ FP-1	miR122 inh	CAL PDZ FP-2	PglD inh SP
CCC(=O)Nc1ccc2c(c1)C(=O)N(C)C[C@@H](OC)[C@@H](C)CN(C(=O)c1cccnc1)[C@H](C)CO2	-7.5	0.7	x	16.2[16.7 µM]	x	x
COc1ccc(S(=O)(=O)N2CCCCC2)cc1NC(=S)Nc1ccccc1	1.0	22.8*	-4.3	2.2	0.4	-2.5
CCc1ccc(N=C2NC(=O)/C(=C/c3cc(Br)c(OCC(=O)O)c(OC)c3)S2)cc1	-1.3	26.6*	-6.9	-11.8	-8.5	20.0*
CNS(=O)(=O)c1ccc(C(C)(C)C)cc1	2.0	-1.0	-3.4	-3.0	-1.2	x
NC(=S)N=Nc1c(O)n(Cc2ccccc2)c2ccccc12	-0.1	-1.5	-0.2	-1.7	0.4	x
CCCCCn1c(=O)c(Cc2ccccc2)c(O)c2ccccc21	-5.4	21.6*	x	4.0	-1.7	2.1
CN1CCN(c2nc(-c3cccnc3)nc3ccccc23)CC1	0.1	2.4	-0.4	x	-2.5	x
COc1ccc(-c2cc(NC(C)=O)c3ncc(-c4ccc(OC)c(OC)c4)n3c2)c(OC)c1	-0.6	31.7*	x	-6.5	x	0.5
COc1ccc(C(C(=O)NCC2CCCO2)N(C(=O)CNC(=O)c2ccco2)c2ccc(C)c(C)c2)cc1OC (stereo unspecified)	-0.7	22.0*	-2.0	-3.7	-1.5	-3.6
O=C(N[C@H]1CC[C@@H](CCNS(=O)(=O)c2ccc(F)cc2)O[C@H]1CO)c1ccccn1	-4.0	0.9	x	x	x	x
CCc1nc2ccc(C(=O)NCCCn3ccnc3)cn2c1N(C)Cc1cccs1	-2.1	20.3*	x	0.4	x	-5.5
CCSc1nnc(NC(=O)[C@@H](NC(=O)c2cccc(C)c2)C(C)C)s1	2.0	23.5*	-0.5	-2.0	-3.0	1.5
CSCC[C@H](NC(=O)COc1cc2c(c3oc(=O)c(C)c(C)c13)CCC(C)(C)O2)C(=O)O	3.6	27.1*	-10.1	-8.8	-2.3	-0.6
COc1ccc(NC(=O)CC2SC(=NCC3CCCO3)NC2=O)cc1 (stereo unspecified)	2.3	26.2*	-1.5	-2.1	-2.2	-2.0
O=C(C[C@H]1CC[C@@H](NC(=O)C2CCC2)[C@@H](CO)O1)NCc1ccncc1	-3.6	1.6	x	x	x	x
CCCc1cc(C(=O)NC2CCCC2)no1	-2.7	58.0*	1.0	-4.7	1.3	3.8
Cc1nn(Cc2ccccc2)c(Cl)c1/C=N/NC(=O)c1cccnc1	-0.6	24.7*	-3.4	-4.5	-3.5	-2.6
CC(C)CNc1nc(S(=O)(=O)c2ccccc2)c(Cl)s1	-0.8	0.6	-3.6	5.0	-2.1	x
O=C([C@@H]1[C@@H](CO)[C@@H]2Cn3c(ccc(C4=CCCCC4)c3=O)[C@@H]2N1Cc1nccs1)N1CCCCC1	2.3	2.7	x	6.6[16.7 µM]	x	x
CNC[C@@H]1Oc2c(NC(=O)c3cc(C)nn3C)cccc2C(=O)N([C@@H](C)CO)C[C@@H]1C	-1.8	-2.2	x	2.2[16.7 µM]	x	x
CCOc1cc(C(=S)N2CCOCC2)ccc1OC(=O)c1ccc(C)cc1	6.5	45.4*	-4.0	0.8	-1.1	1.9
CCOC(=O)C1CCCN(C(=O)/C(=C/c2ccco2)NC(=O)c2ccccc2)C1 (stereo unspecified)	3.3	-1.3	x	-0.2	-2.2	x
COC(=O)c1ccc(C2C(Oc3ccc(OC)cc3)C(=O)N2CCc2ccc(OC)c(OC)c2)cc1 (stereo unspecified)	-0.1	34.6*	x	11.0	-3.1	-11.9
Cc1ccc(C(=O)C(C)OC(=O)Cn2c(C)csc2=O)cc1 (stereo unspecified)	0.1	-9.9	-4.6	x	0.1	x
C[C@@H]1CCCCO[C@@H](CN(C)C(=O)CCCN(C)C)[C@@H](C)CN([C@@H](C)CO)C(=O)c2cc(NC(=O)Nc3ccc(C(F)(F)F)cc3)ccc2O1	1.9	1.6	x	-8.0[16.7 µM]	x	x
SMILES	Cneo AK release	PglD inh	CAL PDZ FP-1	miR122 inh	CAL PDZ FP-2	PglD inh SP
O=C(CNS(=O)(=O)c1ccc2ccccc2c1)OCc1nnc(-c2ccccc2)o1	5.0	34.2*	-3.3	-4.3	-4.2	0.0
CCC(NC(=O)NCc1cccnc1)(C(F)(F)F)C(F)(F)F	-0.8	20.3*	x	-4.8	0.5	14.3
CC1=C(C)CS(=O)N(S(=O)(=O)c2ccc(Cl)cc2)C1 (stereo unspecified)	8.0	22.8*	-0.8	64.2	-0.5	-0.5
Cc1c(C(=O)Nc2ccccc2C(=O)N2CCCC2)cccc1[N+](=O)[O-]	0.7	22.8*	-1.3	1.9	-0.9	2.1
CCCNC(=O)[C@@H]1[C@@H](CO)[C@@H]2Cn3c(ccc(/C=C/c4ccccc4)c3=O)[C@H]1N2C(=O)c1ccncc1	-4.1	2.9	x	x	x	x
Cc1ccc(S(=O)(=O)N[C@H]2C=C[C@@H](CC(=O)NCc3ccc(Cl)c(Cl)c3)O[C@@H]2CO)cc1	0.7	-0.6	x	x	x	x
Cc1ccc(-n2cc(-c3ccccc3)c3c(=O)[nH]cnc32)cc1	0.5	45.3*	2.0	0.1	-2.4	1.2
CC(C)Cn1c(N)c(C(=O)COC(=O)c2ccc(O)cc2)c(=O)n(C)c1=O	x	x	-8.5	x	-0.3	x
CCC(C)[C@H](NC(=O)NC1CC1)C(=O)O (stereo partly specified)	0.8	27.1*	-3.7	1.7	-2.6	-3.7
CCCC#Cc1ccc2c(c1)[C@H]1[C@H](CCN1S(=O)(=O)c1ccc(F)cc1)[C@H](CO)N2C	0.4	-2.6	x	6.0[16.7 µM]	x	x
CC(C)(C)c1ccc(-c2nnc3sc(-c4ccncc4)nn23)cc1	-2.2	23.9*	x	1.3	-5.1	1.6
Cc1ccc(OCC(=O)N(C)CCc2ccccn2)cc1	0.1	23.9*	-2.0	-1.4	-0.9	-0.7
COc1ccc(N2CCN(/C(=N\S(=O)(=O)c3ccccc3)Nc3nc(C)cc(C)n3)CC2)cc1	0.0	25.6*	0.6	-1.4	-1.9	-5.4
CC=Cc1ccc2n(c1=O)C[C@H]1[C@H](CO)[C@@H](C(=O)N3CCCCC3)[C@@H]2N1Cc1ccccn1 (mixture of isomers)	-0.8	-0.6	x	x	x	x
Cc1ccc(C(=O)Nc2ccccc2C(=O)O)cc1S(=O)(=O)NC1CCCCC1	-0.5	3.1	-9.7	72.0	-2.5	x
O=C1OCCC1Sc1nnc(-c2ccc(Br)cc2)o1 (stereo unspecified)	-0.4	34.1*	-3.9	-1.9	-1.1	-2.8
O=C1C2C3C=CC(C3)C2C(=O)N1Cc1ccccc1 (stereo unspecified)	2.0	22.3*	x	-6.0	-1.4	-13.7
COc1ccc(NS(=O)(=O)c2ccc(OC)c(OC)c2)cc1OC	2.8	4.8	-3.6	u	-0.7	x
CCn1c(=S)[nH]c2sc3c(c2c1=O)CCCC3	-3.0	0.5	x	-4.9	-1.0	x
